Compounds with a hit are over-represented: about 1.4% of the library has one in this group of screens.
DYRK1A inh = Dyrk1A (rat) kinase inhibition. Q63470. ADP-Glo luminescence, NFATc1 peptide. inhibition, % at 12.5 µM. hit rate 0.43% among 310,000. AID 504441; in the data active = inhibition above about 50%
ARNT TACC3 PPI = disrupts binding between human ARNT and TACC3; AID 623870; Q9Y6A5; inhibition, % at 9.99 µM; hit rate 0.66% among 390,000; AlphaScreen His-ARNT PAS-B/GST-TACC3 binding, luminescence; TACC3 fragment carries E629A point mutation;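 active = mean inhibition of replicates at least 50% and at least half of replicates each reaching 50%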
CAL PDZ FP-1 = human CAL PDZ-peptide interaction inhibition; purified CAL PDZ, TMR-peptide fluorescence polarization, 1 h; inhibition, % at 20 µM; hit rate 0.02% among 330,000; AID 504414;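 active = highest replicate inhibition of at least 40%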
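System: purified tagged CAL PDZ domain construct (CerCALP). Schedule: 1 h incubation at room temperature before polarization reading. Medium: 25 mM sodium phosphate pH 7.4, 150 mM NaCl, TCEP, IgG, Thesit. Read-out: percent inhibition from loss of millipolarization. Measured by: FP readout, S and P plane fluorescence. Probe or stimulus: fluorescent TMR peptide probe.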
CAL PDZ FP-2 = blocks peptide binding to the human CAL PDZ domain | inhibition, % at 24.9 µM | Q9HD26 | hit rate 0.92% among 300,000 | AID 602252 | purified CAL PDZ, TMR-peptide fluorescence polarization, 1 h;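 active = mean inhibition of at least 30% with at least half of replicates also reaching 30%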
Of the large screens only hits and unclear results are named; the others gave an inactive call.

Oc1ccc(/C=N/NC(=S)NCCN2CCOCC2)c(O)c1	ARNT TACC3 PPI 60.3 (no result: CAL PDZ FP-2)
C[C@H](CO)N1C[C@H](C)[C@@H](CN(C)Cc2ccc(Cl)c(Cl)c2)Oc2ccc(NC(=O)Nc3ccc4c(c3)OCO4)cc2C1=O	none (no result: DYRK1A inh, CAL PDZ FP-1, CAL PDZ FP-2)
CCN(CC)S(=O)(=O)c1ccc(O)c(NC(=O)CN2CCc3ccccc3C2)c1	CAL PDZ FP-2 45
O=C(COC(=O)c1ccc([N+](=O)[O-])s1)Nc1ncc(C(F)(F)F)cc1Cl	CAL PDZ FP-2 70.9
NC(=O)CC1C(=O)N(c2ccc(Cl)cc2)C(=S)N1NC(=O)c1cccc(F)c1 (configuration not stated)	CAL PDZ FP-2 62 (no result: CAL PDZ FP-1)
CN(C(=O)COC(=O)c1ccc(Cl)cc1N)C1CCCCC1	CAL PDZ FP-2 34
CC=Cc1ccc2n(c1=O)C[C@H]1[C@H](CO)[C@@H](C(=O)NC3CCC3)N(S(C)(=O)=O)[C@@H]21 (mixture of isomers)	none (no result: DYRK1A inh, CAL PDZ FP-1, CAL PDZ FP-2)
C/C(=N\Nc1nnc(C)c(=O)[nH]1)C(=O)O	ARNT TACC3 PPI 65.7
COc1ccc(NC(=O)N(C)C[C@H]2OCCCC[C@@H](C)Oc3ccc(NC(=O)C4CCCCC4)cc3C(=O)N([C@H](C)CO)C[C@H]2C)cc1	none (no result: DYRK1A inh, CAL PDZ FP-1, CAL PDZ FP-2)
Cn1c(=O)oc2cc(S(=O)(=O)N3CCC(C(=O)NCc4ccccc4Cl)CC3)ccc21	CAL PDZ FP-2 50.3
COc1ccc(C(=O)COC(=O)/C=C/c2ccco2)cc1F	CAL PDZ FP-2 64.5 (no result: DYRK1A inh)
O=S(=O)(c1ccccc1)N(CC(O)COc1ccccc1)c1ccccc1 (configuration not stated)	CAL PDZ FP-2 57
CSc1cccc(NC(=O)CCNS(=O)(=O)c2ccc3[nH]c(=O)oc3c2)c1	none
C[C@H](CO)N1C[C@H](C)[C@@H](CN(C)C)Oc2cc(Br)ccc2S1(=O)=O	none (no result: DYRK1A inh, CAL PDZ FP-1, CAL PDZ FP-2)
Cc1ccc(O)c(NC(=O)CSc2n[nH]c(-c3ccccc3)n2)c1	none
CCn1c(COc2cccc3ccccc23)nnc1SCC(N)=O	CAL PDZ FP-2 51.6
CCc1noc(C)c1C(=O)N1CCCC(CCC(=O)NCc2ccc(F)c(F)c2)C1 (configuration not stated)	CAL PDZ FP-2 71.1
O=C(NCC[C@H]1CC[C@H](NC(=O)c2ccccc2F)[C@@H](CO)O1)c1ccc2c(c1)OCO2	none (no result: DYRK1A inh, CAL PDZ FP-1, CAL PDZ FP-2)
CC(C)NC(=O)N(C)C[C@@H]1OCCCC[C@@H](C)Oc2ccc(N(C)C)cc2C(=O)N([C@@H](C)CO)C[C@@H]1C	none (no result: DYRK1A inh, CAL PDZ FP-1, CAL PDZ FP-2)
CC(C)CC(=O)c1c[nH]c(C(=O)N2CCN(Cc3ccccc3)CC2)c1	CAL PDZ FP-2 80 (no result: DYRK1A inh)
CC(C)CN1C(=O)c2ccc(NC(=O)Cc3ccccc3)cc2C1=O	CAL PDZ FP-2 74.3
C/C(=N\Nc1ncc(Cl)cc1Cl)c1ccccn1	ARNT TACC3 PPI 73.0
COc1ccc(Nc2ncc(C(=O)N3CCC(C(N)=O)CC3)c3ccccc23)cc1	CAL PDZ FP-2 71
COCCCNC(=O)c1cn(CCOC)c(=O)c2c1c1ccccc1n2C	none
Cc1ccc(NC(=O)CCC(=O)N/N=C/c2ccc(O)cc2O)cc1	ARNT TACC3 PPI 71
C=CCNC(=S)N/N=C(\C)c1ccccn1	ARNT TACC3 PPI 59.1
Cc1cccc(/C(N)=N/OC(=O)c2cccs2)c1	CAL PDZ FP-2 53.1
O=C(Nc1ccc2c(c1)OCO2)N[C@H]1CC[C@@H](CCNC(=O)C2CCCCC2)O[C@@H]1CO	none (no result: DYRK1A inh, CAL PDZ FP-1, CAL PDZ FP-2)
COC(=O)C[C@@H]1CC[C@H]2[C@H](COc3ccc(NC(=O)c4ccc(F)c(F)c4)cc3C(=O)N2C)O1	none (no result: DYRK1A inh, CAL PDZ FP-1, CAL PDZ FP-2)
O=C(NCc1ccccn1)c1cc(-c2ccccc2)on1	none
COc1ccccc1-c1ccc(SCc2ccc(F)cc2)nn1	CAL PDZ FP-2 79.9
C/C(=N\Nc1ccc(Cl)c(C(=O)O)c1)c1ccccn1	none
C[C@H](CO)N1C[C@H](C)[C@H](CN(C)C)Oc2ccc(NS(=O)(=O)c3cccs3)cc2CC1=O	none (no result: DYRK1A inh, CAL PDZ FP-1, CAL PDZ FP-2)
COc1cc(/C=N/N=C2/NC(=O)C(CC(=O)O)S2)ccc1OCc1ccc(Cl)cc1 (configuration not stated)	none
Cc1ccc(S(=O)(=O)Nc2ccccc2C(=O)Nc2nc(-c3ccc(F)cc3)cs2)cc1	none
CC(=O)n1cc(-c2ccncc2)c2ccccc21	DYRK1A inh 68.6 (no result: CAL PDZ FP-2)
Cc1c(OC(C)C(=O)NCCN2CCOCC2)ccc2c3c(c(=O)oc12)CCCC3 (configuration not stated)	CAL PDZ FP-2 67.0
Cc1noc(C)c1S(=O)(=O)N(C)C[C@@H]1OCCCC[C@@H](C)Oc2ccc(NS(C)(=O)=O)cc2C(=O)N([C@@H](C)CO)C[C@@H]1C	none (no result: DYRK1A inh, CAL PDZ FP-1, CAL PDZ FP-2)
C[C@H](CO)N1C[C@H](C)[C@@H](CN(C)Cc2ccccn2)Oc2cc(C#C[C@@H](C)O)ccc2S1(=O)=O	none (no result: DYRK1A inh, CAL PDZ FP-1, CAL PDZ FP-2)
Cc1cc(C)n(CC(O)CN(c2ccccc2)S(=O)(=O)c2ccccc2)n1 (configuration not stated)	none (no result: CAL PDZ FP-2)
O=C(NCCc1cnc[nH]1)Nc1cccc(C(F)(F)F)c1	ARNT TACC3 PPI 48.5 (no result: CAL PDZ FP-2)
CC(=NNC(=S)Nc1ccccc1Cl)c1ccccn1	ARNT TACC3 PPI 87.4
Cn1c2c(c(=O)n3ncnc13)CCCC2	CAL PDZ FP-2 48 (no result: DYRK1A inh)
Cc1cc([N+](=O)[O-])nn1CC(=O)N/N=C/c1ccc(O)cc1O	ARNT TACC3 PPI 71
Cc1ccc2c(c1)N(CC(=O)Nc1ccccc1F)C(=O)CO2	CAL PDZ FP-2 56.4
COc1ccc(OC)c2sc(N3CCCCC3)nc12	none
C/C=C/c1ccc2c(c1)O[C@H](CN(C)C)[C@@H](C)CN([C@H](C)CO)S2(=O)=O	none (no result: DYRK1A inh, CAL PDZ FP-1, CAL PDZ FP-2)
CN1CCN(C(=O)C[C@H]2CC[C@@H]3[C@H](COC[C@H](O)CN3S(=O)(=O)c3cccc(F)c3)O2)CC1	none (no result: DYRK1A inh, CAL PDZ FP-1, CAL PDZ FP-2)
CCSc1nccc(-c2nn(-c3ccc(C)cc3)ccc2=O)n1	none
O=S(=O)(N[C@H](CO)c1ccccc1)c1ccc(Br)cc1F	none
C[C@H](CO)N1C[C@H](C)[C@H](CN(C)C(=O)Nc2cccc3ccccc23)Oc2ccc(NC(=O)Cn3cnnn3)cc2CC1=O	none (no result: DYRK1A inh, CAL PDZ FP-1, CAL PDZ FP-2)
CCn1c(COc2ccccc2C)nnc1SCC(=O)NCc1ccccc1	none (no result: CAL PDZ FP-2)
O=C(CN1CCOCC1)NNC(=S)Nc1ccc(Cl)cc1	ARNT TACC3 PPI 38.8
O=C(CSc1nnc(CNC(=O)c2cccs2)o1)Nc1ccc(Br)cc1	CAL PDZ FP-2 43.6
CO[C@@H]1CN(C)C(=O)c2ccc(NC(=O)c3ccc(F)cc3)cc2OC[C@@H](C)N(C)C[C@@H]1C	none (no result: DYRK1A inh, CAL PDZ FP-1, CAL PDZ FP-2)
Cc1ccc(S(=O)(=O)Nc2ccc3c(c2)C(=O)N([C@@H](C)CO)C[C@H](C)[C@H](CN(C)C(=O)NC(C)C)OCCCC[C@H](C)O3)cc1	none (no result: DYRK1A inh, CAL PDZ FP-1, CAL PDZ FP-2)
CN(c1ccc(OCC(=O)OCC(=O)Nc2ccc([N+](=O)[O-])cc2)cc1)S(=O)(=O)c1cccs1	CAL PDZ FP-2 94.6
COc1ccc(OC)c(N2C(=O)c3cccnc3C2=O)c1	ARNT TACC3 PPI 46.7
Cc1cccc(C)c1NC(=S)N(CCN(C)C)C(C)c1ccccn1 (configuration not stated)	ARNT TACC3 PPI 45.2 (no result: DYRK1A inh)
O=C(CCCn1c(=O)oc2ccccc21)N1CCc2ccccc2C1	ARNT TACC3 PPI active
Cc1ccc2c(c1)CC1(CN2C)C(=O)OC2(CCCCC2)OC1=O	CAL PDZ FP-2 78.1
C[C@H]1CN([C@@H](C)CO)C(=O)c2cc(NS(C)(=O)=O)ccc2O[C@@H]1CN(C)S(C)(=O)=O	none (no result: DYRK1A inh, CAL PDZ FP-1, CAL PDZ FP-2)
O=C(Cc1ccccc1)NN=Cc1ccccc1	none
C[C@H]1CN([C@@H](C)CO)C(=O)c2cc(NS(=O)(=O)c3ccc(F)cc3)ccc2O[C@@H]1CN(C)Cc1ccc(Cl)c(Cl)c1	none (no result: DYRK1A inh, CAL PDZ FP-1, CAL PDZ FP-2)
